Active and inactive are the calls of the source. The rule behind the calls is not given here.
Assays:
[1] = molecular target: T1, Steroid hormone receptor ERR1 (Homo sapiens, UniProt P11474); experiment: Binding affinity to GST-tagged ERRalpha-LBD (unknown origin) using fluorescein-conjugated coactivator PGC-1alpha incubated for 1 hr by TR-FRET assay
T1 sequence (P11474 whole entry): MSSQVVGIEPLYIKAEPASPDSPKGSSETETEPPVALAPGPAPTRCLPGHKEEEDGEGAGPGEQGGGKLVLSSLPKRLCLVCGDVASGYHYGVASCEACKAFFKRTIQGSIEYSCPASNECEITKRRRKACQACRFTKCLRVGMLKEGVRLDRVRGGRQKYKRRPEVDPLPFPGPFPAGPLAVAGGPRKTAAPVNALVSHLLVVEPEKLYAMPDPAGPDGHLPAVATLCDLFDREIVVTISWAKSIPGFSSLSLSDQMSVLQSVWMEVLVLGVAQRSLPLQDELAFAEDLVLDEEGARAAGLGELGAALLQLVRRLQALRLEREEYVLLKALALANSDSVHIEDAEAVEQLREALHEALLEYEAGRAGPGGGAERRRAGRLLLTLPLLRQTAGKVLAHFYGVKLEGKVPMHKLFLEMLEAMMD

[2] = molecular target: T2, von Hippel-Lindau disease tumor suppressor/Steroid hormone receptor ERR1 (Homo sapiens) (UniProt P11474+P40337); experiment: Protac activity at VHL/ERRalpha in human MDA-MB-231 cells assessed as induction of […] degradation at 1 uM incubated for 4 hrs by Western blot analysis; assay type: cell-based
T2 sequence (P40337 whole entry, looked up, one chain of several): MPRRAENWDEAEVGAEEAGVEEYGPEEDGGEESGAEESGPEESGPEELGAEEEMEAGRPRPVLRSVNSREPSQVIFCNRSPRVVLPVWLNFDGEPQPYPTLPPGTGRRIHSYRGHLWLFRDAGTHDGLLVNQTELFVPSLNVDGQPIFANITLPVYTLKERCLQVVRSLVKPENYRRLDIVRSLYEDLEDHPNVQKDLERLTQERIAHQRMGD
Method in brief: (§1)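 MDA-MB-231 breast cancer cells were treated at the indicated concentrations for 4.0 h. ERRα protein was measured by Western blot, and % degradation was derived by densitometric image analysis. Values are means of at least three independent experiments.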

[3] = molecular target: T2, von Hippel-Lindau disease tumor suppressor/Steroid hormone receptor ERR1 (Homo sapiens); experiment: Protac activity at VHL/ERRalpha in human MDA-MB-231 cells assessed as induction of […] degradation at 30 nM incubated for 4 hrs by Western blot analysis relative to control; assay type: cell-based; method in brief: as §1
[4] = molecular target: T2, von Hippel-Lindau disease tumor suppressor/Steroid hormone receptor ERR1 (Homo sapiens); experiment: Protac activity at VHL/ERRalpha in human MDA-MB-231 cells assessed as induction of […] degradation at 100 nM incubated for 4 hrs by Western blot analysis relative to control; assay type: cell-based; method in brief: as §1
[5] = molecular target: T2, von Hippel-Lindau disease tumor suppressor/Steroid hormone receptor ERR1 (Homo sapiens); experiment: Protac activity at VHL/ERRalpha in human MDA-MB-231 cells assessed as induction of […] degradation at 10 nM incubated for 4 hrs by Western blot analysis relative to control; assay type: cell-based; method in brief: as §1
[6] = molecular target: von Hippel-Lindau disease tumor suppressor/Steroid hormone receptor ERR2 (Homo sapiens) (UniProt O95718+P40337); experiment: Protac activity at VHL/ERRbeta in human MDA-MB-231 cells assessed as induction of […] degradation up to 10 uM incubated for 4 hrs by Western blot analysis; assay type: cell-based
Sequence of von Hippel-Lindau disease tumor suppressor/Steroid hormone receptor ERR2 (Homo sapiens) (O95718 whole entry, looked up): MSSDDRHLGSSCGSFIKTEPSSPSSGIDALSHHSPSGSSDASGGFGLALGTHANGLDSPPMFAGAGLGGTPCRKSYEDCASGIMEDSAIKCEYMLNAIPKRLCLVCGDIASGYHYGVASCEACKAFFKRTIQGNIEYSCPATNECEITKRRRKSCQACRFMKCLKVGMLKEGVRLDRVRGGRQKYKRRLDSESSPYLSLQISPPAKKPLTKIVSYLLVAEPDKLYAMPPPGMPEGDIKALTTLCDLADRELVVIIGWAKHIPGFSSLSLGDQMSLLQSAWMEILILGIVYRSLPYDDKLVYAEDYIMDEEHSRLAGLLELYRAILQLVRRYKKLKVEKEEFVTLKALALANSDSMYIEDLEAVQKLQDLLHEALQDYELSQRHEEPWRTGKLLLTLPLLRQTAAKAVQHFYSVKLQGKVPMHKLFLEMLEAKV
Sequence of von Hippel-Lindau disease tumor suppressor/Steroid hormone receptor ERR2 (Homo sapiens) (P40337 whole entry, looked up): as the sequence (P40337 whole entry, looked up, one chain of several) above
Method in brief: (§2)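 Levels of the ERRβ and ERRγ homologues were assessed by Western blot in MDA-MB-231 cells after 4.0 h treatment at concentrations up to 10.0 μM.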

[7] = molecular target: T2, von Hippel-Lindau disease tumor suppressor/Steroid hormone receptor ERR1 (Homo sapiens); experiment: Protac activity at VHL/ERRalpha in human MDA-MB-231 cells assessed as decrease in ATP5B protein expression level at 100 nM incubated for 24 hrs by Western blot analysis; assay type: cell-based
Method in brief: (§3)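 MDA-MB-231 breast cancer cells were exposed to the degrader for 24 h. Protein levels of the ERRα downstream targets ATP5B, MCAD and PDK4 were then assessed by Western blot.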

[8] = molecular target: T2, von Hippel-Lindau disease tumor suppressor/Steroid hormone receptor ERR1 (Homo sapiens); experiment: Protac activity at VHL/ERRalpha in human MDA-MB-231 cells assessed as induction of […] degradation incubated for 0.5 to 4 hrs by Western blot analysis; assay type: cell-based
Method in brief: (§4)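 For the time course, MDA-MB-231 cells were exposed to PROTAC at 30 nM. ERRα protein was sampled from 30 min up to 48 h after treatment and analysed by Western blot.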

[9] = molecular target: T2, von Hippel-Lindau disease tumor suppressor/Steroid hormone receptor ERR1 (Homo sapiens); experiment: Protac activity at VHL/ERRalpha in human MDA-MB-231 cells assessed as induction of […] degradation at 3.0 nM incubated for 4 hrs by Western blot analysis; assay type: cell-based; method in brief: as §1
[10] = molecular target: T2, von Hippel-Lindau disease tumor suppressor/Steroid hormone receptor ERR1 (Homo sapiens); experiment: Protac activity at VHL/ERRalpha in epoxomicin pre-treated human MDA-MB-231 cells assessed as induction of […] degradation at 30 nM incubated for 4 hrs by Western blot analysis; assay type: cell-based
Method in brief: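 Before treatment with PROTAC at 30 nM for 4.0 h, MDA-MB-231 cells were preincubated with the proteasome inhibitor epoxomicin. ERRα protein was then assessed by Western blot.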

[11] = molecular target: T2, von Hippel-Lindau disease tumor suppressor/Steroid hormone receptor ERR1 (Homo sapiens); experiment: Protac activity at VHL/ERRalpha in human MDA-MB-231 cells assessed as decrease in MCAD protein expression level at 100 nM incubated for 24 hrs by Western blot analysis; assay type: cell-based; method in brief: as §3
[12] = molecular target: T2, von Hippel-Lindau disease tumor suppressor/Steroid hormone receptor ERR1 (Homo sapiens); experiment: Protac activity at VHL/ERRalpha in human MDA-MB-231 cells assessed as induction of […] degradation incubated for 48 hrs by Western blot analysis; assay type: cell-based; method in brief: as §4
[13] = molecular target: T2, von Hippel-Lindau disease tumor suppressor/Steroid hormone receptor ERR1 (Homo sapiens); experiment: Protac activity at VHL/ERRalpha in human MDA-MB-231 cells assessed as induction of […] degradation incubated for 4 hrs by Western blot analysis; assay type: cell-based; method in brief: as §1
[14] = molecular target: T2, von Hippel-Lindau disease tumor suppressor/Steroid hormone receptor ERR1 (Homo sapiens); experiment: Protac activity at VHL/ERRalpha in human MDA-MB-231 cells assessed as decrease in PDK4 protein expression level at 100 nM incubated for 24 hrs by Western blot analysis; assay type: cell-based; method in brief: as §3
[15] = molecular target: von Hippel-Lindau disease tumor suppressor/Estrogen-related receptor gamma (Homo sapiens) (UniProt P62508+P40337); experiment: Protac activity at VHL/ERRgamma in human MDA-MB-231 cells assessed as induction of […] degradation up to 10 uM incubated for 4 hrs by Western blot analysis; assay type: cell-based; method in brief: as §2
Sequence of von Hippel-Lindau disease tumor suppressor/Estrogen-related receptor gamma (Homo sapiens) (P40337 whole entry, looked up): as the sequence (P40337 whole entry, looked up, one chain of several) above
Sequence of von Hippel-Lindau disease tumor suppressor/Estrogen-related receptor gamma (Homo sapiens) (P62508 whole entry, looked up): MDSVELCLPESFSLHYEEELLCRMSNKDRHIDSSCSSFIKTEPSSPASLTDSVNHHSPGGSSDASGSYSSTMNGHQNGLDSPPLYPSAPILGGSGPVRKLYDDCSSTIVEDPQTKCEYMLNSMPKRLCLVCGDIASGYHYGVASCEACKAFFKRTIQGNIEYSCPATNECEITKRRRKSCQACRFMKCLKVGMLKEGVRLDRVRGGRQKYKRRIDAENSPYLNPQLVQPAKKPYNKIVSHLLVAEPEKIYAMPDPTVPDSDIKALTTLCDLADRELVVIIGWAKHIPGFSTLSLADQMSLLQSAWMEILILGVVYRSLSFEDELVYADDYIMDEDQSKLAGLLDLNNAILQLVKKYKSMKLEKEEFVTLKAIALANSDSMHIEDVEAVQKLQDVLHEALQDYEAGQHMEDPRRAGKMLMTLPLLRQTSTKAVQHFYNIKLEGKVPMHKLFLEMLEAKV

[16] = molecular target: T2, von Hippel-Lindau disease tumor suppressor/Steroid hormone receptor ERR1 (Homo sapiens); experiment: Protac activity at VHL/ERRalpha in human MDA-MB-231 cells assessed as induction of […] degradation at 300 nM incubated for 4 hrs by Western blot analysis relative to control; assay type: cell-based; method in brief: as §1
[17] = molecular target: T3, Steroid hormone receptor ERR1 (Homo sapiens) (UniProt P11474); experiment: Ratio of IC50 for XCT790 to IC50 for test compound for binding affinity to GST-tagged ERRalpha-LBD (unknown origin) using fluorescein-conjugated coactivator PGC-1alpha incubated for 1 hr by TR-FRET assay
T3 sequence (whole entry): T1 sequence (P11474 whole entry)

IC50 [1] | Activity [3] | Activity [4] | Compound | other results
4.33 nM | – | – | COc1cc(/C=C(\C#N)C(N)=O)ccc1OCc1ccc(C(F)(F)F)cc1C(F)(F)F | –
20.3 nM | – | – | COC(=O)/C(C#N)=C/c1ccc(OCc2ccc(C(F)(F)F)cc2C(F)(F)F)c(OC)c1 | –
4.67 nM | – | – | COc1cc(/C=C(\C#N)C(=O)NCCOCCC(=O)O)ccc1OCc1ccc(C(F)(F)F)cc1C(F)(F)F | Activity [2]: inactive
– | – | – | Cc1ncsc1-c1ccc(CNC(=O)[C@@H]2C[C@@H](O)CN2C(=O)[C@@H](N)C(C)(C)C)cc1 | Activity [2]: inactive
7.67 nM | 3% | 9% | COc1cc(/C=C(\C#N)C(=O)NCCCCCCCC(=O)N[C@H](C(=O)N2C[C@H](O)C[C@H]2C(=O)NCc2ccc(-c3scnc3C)cc2)C(C)(C)C)ccc1OCc1ccc(C(F)(F)F)cc1C(F)(F)F | –
11.3 nM | 79% | 92% | COc1cc(/C=C(\C#N)C(=O)NCCOCC(=O)N[C@H](C(=O)N2C[C@H](O)C[C@H]2C(=O)NCc2ccc(-c3scnc3C)cc2)C(C)(C)C)ccc1OCc1ccc(C(F)(F)F)cc1C(F)(F)F | –
12.7 nM | 83% | 96% | COc1cc(/C=C(\C#N)C(=O)NCCCCC(=O)N[C@H](C(=O)N2C[C@H](O)C[C@H]2C(=O)NCc2ccc(-c3scnc3C)cc2)C(C)(C)C)ccc1OCc1ccc(C(F)(F)F)cc1C(F)(F)F | Activity [5]: 39%; Activity [6]: inactive; Activity [7]: Active; Activity [8]: Active; Activity [9]: Active; Activity [10]: inactive; Activity [11]: Active; Activity [12]: inactive; Activity [13]: Dose-dependent effect; Activity [14]: Active; Activity [15]: inactive
9.33 nM | 63% | 89% | COc1cc(/C=C(\C#N)C(=O)NCCOCCC(=O)N[C@H](C(=O)N2C[C@H](O)C[C@H]2C(=O)NCc2ccc(-c3scnc3C)cc2)C(C)(C)C)ccc1OCc1ccc(C(F)(F)F)cc1C(F)(F)F | Activity [5]: 25%
6 nM | – | – | COc1cc(/C=C(\C#N)C(=O)NCCCCC(=O)O)ccc1OCc1ccc(C(F)(F)F)cc1C(F)(F)F | –
7 nM | 0% | 4% | COc1cc(/C=C(\C#N)C(=O)NCCOCCOCCOCCC(=O)N[C@H](C(=O)N2C[C@H](O)C[C@H]2C(=O)NCc2ccc(-c3scnc3C)cc2)C(C)(C)C)ccc1OCc1ccc(C(F)(F)F)cc1C(F)(F)F | Activity [16]: 10%
12.3 nM | 23% | 71% | COc1cc(/C=C(\C#N)C(=O)NCCCCCCC(=O)N[C@H](C(=O)N2C[C@H](O)C[C@H]2C(=O)NCc2ccc(-c3scnc3C)cc2)C(C)(C)C)ccc1OCc1ccc(C(F)(F)F)cc1C(F)(F)F | –
4.33 nM | – | – | COCCNC(=O)/C(C#N)=C/c1ccc(OCc2ccc(C(F)(F)F)cc2C(F)(F)F)c(OC)c1 | –
7.33 nM | 28% | 50% | COc1cc(/C=C(\C#N)C(=O)NCCC(=O)N[C@H](C(=O)N2C[C@H](O)C[C@H]2C(=O)NCc2ccc(-c3scnc3C)cc2)C(C)(C)C)ccc1OCc1ccc(C(F)(F)F)cc1C(F)(F)F | –
5.67 nM | – | – | COc1cc(/C=C(\C#N)C(=O)O)ccc1OCc1ccc(C(F)(F)F)cc1C(F)(F)F | Ratio IC50 [17]: 11
5.33 nM | 6% | – | COc1cc(/C=C(\C#N)C(=O)NCCCCC(=O)N[C@H](C(=O)N2C[C@@H](O)C[C@H]2C(=O)NCc2ccc(-c3scnc3C)cc2)C(C)(C)C)ccc1OCc1ccc(C(F)(F)F)cc1C(F)(F)F | –
5.67 nM | 58% | 78% | COc1cc(/C=C(\C#N)C(=O)NCCCCCC(=O)N[C@H](C(=O)N2C[C@H](O)C[C@H]2C(=O)NCc2ccc(-c3scnc3C)cc2)C(C)(C)C)ccc1OCc1ccc(C(F)(F)F)cc1C(F)(F)F | –
5.33 nM | 0% | 15% | COc1cc(/C=C(\C#N)C(=O)NCCOCCOCCC(=O)N[C@H](C(=O)N2C[C@H](O)C[C@H]2C(=O)NCc2ccc(-c3scnc3C)cc2)C(C)(C)C)ccc1OCc1ccc(C(F)(F)F)cc1C(F)(F)F | Activity [16]: 19%
8 nM | 1% | 40% | COc1cc(/C=C2\SC(=O)N(CCOCCC(=O)N[C@H](C(=O)N3C[C@H](O)C[C@H]3C(=O)NCc3ccc(-c4scnc4C)cc3)C(C)(C)C)C2=O)ccc1Oc1ccc(C#N)cc1C(F)(F)F | –
6.33 nM | 58% | 85% | COc1cc(/C=C(\C#N)C(=O)NCCCC(=O)N[C@H](C(=O)N2C[C@H](O)C[C@H]2C(=O)NCc2ccc(-c3scnc3C)cc2)C(C)(C)C)ccc1OCc1ccc(C(F)(F)F)cc1C(F)(F)F | –
